Screens deposited in PubChem BioAssay by several laboratories.
UBC13 inh – UBC13 polyubiquitin chain formation inhibitors, primary screen, biochemical, TR-FRET, uHTS | Ubiquitin-conjugating enzyme E2 N (Homo sapiens), P61088 | inhibition, % at 20 µM | actives 0.47% (n = 330,000) | AID 485273, 2010; in the data active = inhibition above about 45%, passing the limit was not always enough
Target sequence (P61088 whole entry, looked up): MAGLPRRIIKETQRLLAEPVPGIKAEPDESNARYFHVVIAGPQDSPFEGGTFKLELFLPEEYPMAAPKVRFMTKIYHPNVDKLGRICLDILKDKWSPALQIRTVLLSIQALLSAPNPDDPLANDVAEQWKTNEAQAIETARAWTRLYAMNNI
MEKK2mut PB1 HTS – MEK5 binding signal on mutant MEKK2 PB1, primary screen, biochemical, multiplex bead flow cytometry, Alexa488-MEK5 | percent response, % at 10 µM | Alexa488-MEK5 binding to MEKK2 mutant | actives 0.35% (n = 290,000); in the data active = percent response above about 24%, passing the limit was not always enough
Apaf-1 inh – inhibitors of human Apaf-1 apoptosome, primary screen, biochemical, DEVD-Rh110 fluorescence, uHTS; reconstituted apoptosome caspase-3 activity; inhibition, % at 20 µM; actives 0.71% (n = 330,000); AID 489030, 2010; active = inhibition of at least 40% at 20 µM;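 note: plate controls were DMSO wells for no effect and DEVD-CHO caspase inhibitor wells for full effect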
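System: reconstituted apoptosome with Apaf-1, cytochrome c, caspase-9, procaspase-3, dATP; Signal: Rh110 fluorescence intensity; Schedule: 30 min compound preincubation, 50 min activation, room temperature; Reagent: cytochrome c trigger plus (Z-DEVD)2-Rh110 caspase-3 substrate.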
UCH37 DUB inh – inhibitors of human UCH37 deubiquitinase, primary screen, biochemical, Ub-AMC cleavage, fluorescence. actives 0.33% (n = 330,000). AID 588478, 2011. Ubiquitin carboxyl-terminal hydrolase isozyme L5 (Homo sapiens), Q9Y5K5. purified proteasome/UCH37. inhibition, % (no concentration beside the values);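 active = mean inhibition over replicate wells above about 20%, limit read from the data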;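 note: 0% = compound-free wells with enzyme and 100% = wells lacking proteasome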
Target sequence (Q9Y5K5 whole entry, looked up): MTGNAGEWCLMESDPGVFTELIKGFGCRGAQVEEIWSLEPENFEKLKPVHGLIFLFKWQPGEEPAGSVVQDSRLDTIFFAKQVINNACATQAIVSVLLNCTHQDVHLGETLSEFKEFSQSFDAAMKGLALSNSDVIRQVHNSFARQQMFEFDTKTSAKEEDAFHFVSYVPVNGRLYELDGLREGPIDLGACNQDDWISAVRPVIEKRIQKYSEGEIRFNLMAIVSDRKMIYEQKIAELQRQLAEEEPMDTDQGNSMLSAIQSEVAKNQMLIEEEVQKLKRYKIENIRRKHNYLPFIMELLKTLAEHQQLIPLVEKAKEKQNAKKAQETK
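system = Proteasome-associated human UCH37 deubiquitinase | amount = 0.15 nM proteasome as dispensed | medium = pH 7.4 Tris-HCl (50 mM) with ovalbumin, ATP-MgCl2, DTT | incubation = 30 min preincubation with enzyme, 25 min cleavage at room temperature | detection = AMC fluorescence 355/460 nm | read-out basis = percent inhibition | controls = no-proteasome and no-compound wells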
MEKK2 WT-MEK5 – modulators of MEK5 binding to wildtype MEKK2, primary screen, biochemical, multiplex bead flow cytometry, Alexa488-MEK5. binding response (% of control), % at 10 µM. actives 1.1% (n = 290,000). Alexa488-MEK5 binding to MEKK2 WT; actives lie on both sides; in the data active = binding response below about 67% or above about 130%
MEKK3 PB1 HTS – modulators of MEKK3-MEK5 PB1 binding, primary screen, biochemical, wildtype MEKK3, multiplex bead flow cytometry, Alexa488-MEK5; Mitogen-activated protein kinase kinase kinase 3 (Homo sapiens), Q99759; bead-based flow cytometry, Alexa488-MEK5 binding to MEKK3; actives lie on both sides; 0 = blocked by unlabeled MEK5, 100 = vehicle; binding response (% of control), % at 10 µM; actives 1.4% (n = 290,000); AID 1529, 2009;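 active = binding response more than 3 SD above or below the average of its plate-row segment, actives on both sides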;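 note: Alexa488 bead fluorescence after subtracting the streptavidin-only scavenger bead signal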
The depositor's hits bear a star; i = inactive; x = not tested or not shown; [ ] = remark or other dose. Hits are enriched below; roughly 3% of the tested compounds scored in any of these assays.

SMILES	UBC13 inh	MEKK2mut PB1 HTS	Apaf-1 inh	UCH37 DUB inh	MEKK2 WT-MEK5	MEKK3 PB1 HTS
CCC1=Nc2cc(C(=O)NCCN3CCCC3)ccc2Sc2ccccc21	15	16	15	2	135*	101
CCCCN(CC)CCCNC(=S)Nc1ccc2nc(N3CCN(CC)CC3)cc(C)c2c1	-1	16	16	-1	138*	115
C=CCOc1ccc(CN(C)CC(O)COc2cccc3ccccc23)cc1 (centres undefined)	12	14	23	5	142*	107
CCOc1ccc(C(=O)NC(=S)Nc2ccccn2)cc1[N+](=O)[O-]	-12	9	-10	2	101	109
COc1cc(/C=C2/C(=O)N(c3ccccc3)N=C2C)ccc1OS(=O)(=O)c1ccccc1	-46	0	95*	x	102	103
CCO/C(=C/c1sc2ccc(OC)cc2[n+]1CCCS(=O)(=O)[O-])CC	1	1	9	21*	99	98
NC(N)=Nc1nc(CSCC/C(N)=N/S(N)(=O)=O)cs1	2	-2	-7	-2	101	107
COc1ccc2c(C(=O)CN3CCN(c4ccccc4)CC3)c[nH]c2c1	-11	67*	2	1	33*	107
c1cc(N2CCCC2)ccc1C(c1nnnn1C1CCCCC1)N1CCOCC1 (centres undefined)	0	2	17	2	-5.0*	96
CCOC(=O)C(NC(=O)c1cccc(Cl)c1)(OCc1ccc(F)cc1)C(F)(F)F (centres undefined)	6	-1	9	-22	99	122
Cc1cc2ncn(CCOc3ccccc3)c2cc1C	10	x	10	-3	x	x
C=CC[C@@H](CC(=O)NCCO)C(=O)N[C@@H](COC(=O)[C@@H](CC=C)CC(=O)OC(C)(C)C)Cc1c[nH]c2ccccc12	22	x	8	23*	x	x
CCOC(=O)NN=Cc1cn(CCCOc2ccccc2)c2ccccc12	x	x	x	0	x	x
CCN(C(=O)COC(=O)c1ccc(OC)c(S(=O)(=O)N2CCCc3ccccc32)c1)C1CCS(=O)(=O)C1 (centres undefined)	6	-11	5	3	84	96
CN1C(=O)/C(=C2/C=Cc3ccccc3N2CCCS(=O)(=O)O)SC1=S	i	-8	-9	24*	78	80
Cn1c(=O)[nH]c(=O)c2c1nc(N1CCCCCC1)n2Cc1cccc2ccccc12	12	4	32	32*	99	107
Cc1ccc(F)c(NC(=S)Nc2cccc3ccccc23)c1	-30	5	78*	x	98	100
CCCCN1C(=O)/C(=C/C=C2/CC(C)(C)CN2C)SC1=S	i	-3	26	9	79	91
Cc1cc(C)nc(NC(=NCCc2c[nH]c3ccccc23)NC(=O)Nc2ccc(Cl)c(Cl)c2)n1	-12	47	5	6	49*	109
CCC(C)N(C(=O)COC(=O)c1cc([N+](=O)[O-])ccc1N1CCOCC1)C1CCS(=O)(=O)C1 (centres undefined)	-13	x	78*	6	x	x
Cc1ccc(CNC(=O)c2cc3c(s2)CS(=O)(=O)C3)cc1	-3	-17	-6	2	0.0*[inhibitor]	2.0*[inhibitor]
COc1ccccc1N1CCN(CCCOc2ccc(F)cc2)CC1	-2	-4	-11	-1	91	89
COc1ccc(C(CNC(=O)c2cccc(NS(=O)(=O)c3ccccc3)c2)N(C)C)cc1 (centres undefined)	0	10	3	2	114	101
Cc1ccc(S(=O)(=O)NCCN=Cc2ccc(N(C)C)cc2)cc1	0	-1	4	9	61*[inhibitor]	99
CC(=O)N(C)c1ccc(NS(=O)(=O)c2cccc3nsnc23)cc1	-2	1	1	3	104	104
SMILES	UBC13 inh	MEKK2mut PB1 HTS	Apaf-1 inh	UCH37 DUB inh	MEKK2 WT-MEK5	MEKK3 PB1 HTS
C=CCNC(=O)c1ccc2nc(Cc3ccc(OC)cc3)oc2c1	x	2	x	x	101	100
O=C(Nc1ccnn1C1CCN(C/C=C/c2ccccc2)CC1)c1ccccc1	-3	10	10	1	119	104
COc1ccccc1/C=C/CN1CCCC(CO)(Cc2cccc(Cl)c2)C1 (centres undefined)	7	60*	7	0	190*	111
C#CCOCCOCCOCCNc1nc(N2CCN(C(=O)CCCCCCCCCCNC(=O)Cn3cc(C[C@@H](C)O)nn3)CC2)nc(N2CCN(C(=O)CCCCCCCCCCNC(=O)[C@H](CCCCN)n3cc(C[C@@H](C)CC)nn3)CC2)n1	122*	x	71*	x	x	x
CCC1CCCCN1CCCNC(=O)C(C)n1nc(C)c2sc3ccccc3c2c1=O (centres undefined)	8	7	8	3	113	107
CN(C)CCC=C1c2ccccc2CCc2ccccc21	12	-1	7	22*	107	91
OC(COCC(F)(F)C(F)(F)C(F)(F)C(F)F)Cn1c2ccc(Cl)cc2c2cc(Cl)ccc21 (centres undefined)	-3	53*	-1	x	135	100
O=C(CCCN1C(=O)c2cccc3cccc(c23)C1=O)N1CCN(c2ccccn2)CC1	-3	0	6	1	109	129*
C=CCN1C(=O)S/C(=C/c2ccc(Sc3nc4ccccc4[nH]3)o2)C1=O	-11	-2	16	-5	99	97
COc1ccc(S(=O)(=O)NCCCN2CCOCC2)cc1F	4	-2	-4	-1	95	97
Oc1cccc(/C=N/N=C/c2cccc(O)c2O)c1O	-8	6	-7	x	100	107
Cc1ccc(NC(=S)C2=C(O)c3ccccc3N(C)S2(=O)=O)cc1	0	3	9	21*	100	103
C#CCOCCOCCOCCNc1nc(N2CCN(C(=O)Cn3cc(CCCN=C(N)N)nn3)CC2)nc(N2CCN(C(=O)[C@H]([C@@H](C)CC)n3cc(CCCN=C(N)N)nn3)CC2)n1	x	-2	x	x	106	98
O=[N+]([O-])c1c(NCCCO)cc(Sc2nc3ccccc3s2)c2nonc12	-67	x	98*	12	x	x
CCN1C(=O)/C(=C/C=C2/Sc3ccccc3N2CCO)SC1=S	3	-7	-4	9	71	74
CCOc1ccc(Br)cc1C(=O)NN=Cc1ccc([N+](=O)[O-])cc1	x	x	x	7	x	x
COc1ccc(OC)c(/C=N/NC(=O)CCc2c(C)n[nH]c2C)c1	8	-14	0	x	76	71
O=C1CC(CC(=O)N/N=C/c2ccccc2[N+](=O)[O-])=NN1	-3	-2	46*	x	92	95
Cc1cccc(NC(=O)N2CCCCCC2)c1	1	8	7	4	110	104
COc1ccc(/C=C2/C(=O)N(c3ccccc3)N=C2C)cc1Br	-63	2	87*	9	105	104
Cc1ccc(Cl)cc1NC(=S)N(CCCN1CCN(C)CC1)Cc1cccs1	-11	4	3	9	109	105
